Measured values reported in ChEMBL document CHEMBL1122091, “Synthesis of pyridazine analogues of the naturally occurring nucleosides cytidine, uridine, deoxycytidine, and deoxyuridine” (1982).
The source made the active and inactive calls. The calls are words filed in the database; no cut-off is given here.

What was measured:
L1210 [1] = assay: In vitro inhibitory activity against growth of L1210 mouse leukemia cells at 10E-4 M concentration; IA means Inactive; format: functional, cell-based
Outline: (§1)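 L1210 mouse leukemia cells grown in static suspension culture in Fischer's medium for leukemic cells of mice; growth rate over a 3-day period measured with test compound present continuously.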

L1210 [2] = assay: In vivo percent increase in life span (%ILS) of mice bearing L1210 leukemia at a dose of 400 mg/kg; format: functional, Mus musculus; conditions: for ILS at 400 mg/kg: Mus musculus, L1210, dose 400 mg/kg
Outline: (§2)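 Run by the NCI Division of Cancer Treatment, which supplied the data, using standard National Cancer Institute protocols for mouse L1210 leukemia.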

L1210 [3] = assay: In vitro inhibitory activity against growth of L1210 mouse leukemia cells at 10E-4 M concentration; format: functional; conditions: read-out: ID50 (the source's name); outline: as §1
L1210 [4] = assay: In vivo percent increase in life span (%ILS) of mice bearing L1210 leukemia at a dose of 200 mg/kg; format: functional; conditions: Mus musculus; outline: as §2

| SMILES | ID50 (L1210 [1]) | ILS at 400 mg/kg (L1210 [2]) [%] | ILS (L1210 [2]; dose 400 mg/kg) [%] | IC50 (L1210 [3]) [µM] | ILS at 200 mg/kg (L1210 [4]) [%] |
| --- | --- | --- | --- | --- | --- |
| Nc1cnn(C2O[C@H](CO)[C@@H](O)[C@H]2O)c(=O)c1 (stereo partly drawn) | inactive | < 25 | – | – | – |
| CNc1cnn(C2O[C@H](CO)[C@@H](O)[C@H]2O)c(=O)c1Cl (stereo partly drawn) | inactive | < 25 | – | – | – |
| O=C1C=NN(C2O[C@H](CO)[C@@H](O)[C@H]2O)C(=O)C1 (stereo partly drawn) | inactive | < 25 | – | – | – |
| O=c1cnn([C@@H]2O[C@H](CO)[C@@H](O)[C@H]2O)c(=O)[nH]1 [6-AZAURIDINE] | inactive | < 25 | – | – | – |
| O=C1C=NN([C@H]2C[C@H](O)[C@@H](CO)O2)C(=O)C1 | inactive | < 25 | – | – | – |
| COc1cnn(C2O[C@H](CO)[C@@H](O)[C@H]2O)c(=O)c1 (stereo partly drawn) | inactive | < 25 | – | – | – |
| CC(=O)OC[C@H]1O[C@@H](n2ncc(N)cc2=O)[C@H](OC(C)=O)[C@@H]1OC(C)=O | inactive | < 25 | – | – | – |
| Oc1nncc(Cl)c1Cl | inactive | > 25 | – | – | – |
| O=c1ccn([C@@H]2O[C@H](CO)[C@@H](O)[C@H]2O)c(=O)[nH]1 [URIDINE] | inactive | < 25 | – | – | – |
| CSc1cnn(C2O[C@H](CO)[C@@H](O)[C@H]2O)c(=O)c1SC (stereo partly drawn) | inactive | < 25 | – | – | – |
| O=C(OC[C@H]1O[C@@H](n2ncc(Cl)c(Cl)c2=O)[C@H](OC(=O)c2ccccc2)[C@@H]1OC(=O)c1ccccc1)c1ccccc1 | inactive | < 25 | – | – | – |
| CN(C)c1cnn(C2O[C@H](CO)[C@@H](O)[C@H]2O)c(=O)c1N(C)C (stereo partly drawn) | inactive | < 25 | – | – | – |
| COc1cnn([C@H]2C[C@H](O)[C@@H](CO)O2)c(=O)c1 | inactive | < 25 | – | – | – |
| O=c1c(SCc2ccccc2)c(SCc2ccccc2)cnn1C1O[C@H](CO)[C@@H](O)[C@H]1O (stereo partly drawn) | inactive | < 25 | – | – | – |
| CN(C)c1cnn(C2O[C@H](CO)[C@@H](O)[C@H]2O)c(=O)c1 (stereo partly drawn) | inactive | < 25 | – | – | – |
| O=C(OC[C@H]1O[C@@H](n2ncccc2=O)[C@H](OC(=O)c2ccccc2)[C@@H]1OC(=O)c1ccccc1)c1ccccc1 | inactive | < 25 | – | – | – |
| CN(C)c1cnn(C2O[C@H](CO)[C@@H](O)[C@H]2O)c(=O)c1Cl (stereo partly drawn) | inactive | < 25 | – | – | – |
| COc1cnn(C2O[C@H](CO)[C@@H](O)[C@H]2O)c(=O)c1Cl (stereo partly drawn) | inactive | < 25 | – | – | – |
| COc1cnn([C@H]2C[C@H](O)[C@@H](CO)O2)c(=O)c1Cl | inactive | < 25 | – | – | – |
| O=c1cccnn1C1O[C@H](CO)[C@@H](O)[C@H]1O (stereo partly drawn) | inactive | < 25 | – | – | – |
| Nc1cnn(C2O[C@H](CO)[C@@H](O)[C@H]2O)c(=O)c1Cl (stereo partly drawn) | inactive | < 25 | – | – | – |
| Nc1cnn([C@H]2C[C@H](O)[C@@H](CO)O2)c(=O)c1Cl | inactive | < 25 | – | – | – |
| O=c1cc(O)cnn1[C@@H]1O[C@H](CO)[C@@H](O)[C@H]1O (stereo in doubt; 17) | – | – | >25 | – | – |
| CC(=O)OC[C@H]1O[C@@H](N2N=CC(=O)CC2=O)[C@H](OC(C)=O)[C@@H]1OC(C)=O | inactive | < 25 | – | – | – |
| CNc1cnn(C2O[C@H](CO)[C@@H](O)[C@H]2O)c(=O)c1 (stereo partly drawn) | inactive | < 25 | – | – | – |
| O=c1cc(O)cnn1[C@@H]1O[C@H](CO)[C@@H](O)[C@H]1O (stereo in doubt; 15) | – | 32 | – | 70 | 32 |
| CC1(C)O[C@@H]2[C@H](O1)[C@@H](CO)O[C@H]2n1ncc(N)c(Cl)c1=O | inactive | < 25 | – | – | – |
| C[Si](C)(C)Oc1nncc(Cl)c1Cl | inactive | < 25 | – | – | – |
| Nc1cnn([C@H]2C[C@H](O)[C@@H](CO)O2)c(=O)c1 | inactive | < 25 | – | – | – |
